Assay results reported in ChEMBL document CHEMBL4689842, “EUbOPEN Chemogenomics Library wave 1” (2021).

Tested on: U2OS
Assay: Multiplex assay against U2OS
Type: toxicity, cell-based
Conditions: human
Procedure, shortened: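 Live cells carried four stains from seeding: Hoechst33342, BioTracker Green Microtubule Cytoskeleton Dye, MitoTracker Red and Annexin V Alexa Fluor 680. They were imaged on a CQ1 microscope at 37°C and 5% CO2 after compound addition. Using CellPathfinder machine-learning gating, cells were split into Hoechst high-intensity objects or normal cells, normal cells into healthy, pyknosed or fragmented nuclei, and pyknosed cells into mitotic or apoptotic; tubulin, mitochondrial-mass and membrane-permeability phenotypes are per cents of healthy-nucleus cells.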

[1] = 12 h, 1 µM, compound concentration 1 uM, replicate 1
[2] = 12 h, 1 µM, compound concentration 1 uM, replicate 2
[3] = 12 h, 10 µM, compound concentration 10 uM, replicate 1
[4] = 12 h, 10 µM, compound concentration 10 uM, replicate 2
[5] = 24 h, 1 µM, compound concentration 1 uM, replicate 1
[6] = 24 h, 1 µM, compound concentration 1 uM, replicate 2
[7] = 24 h, 10 µM, compound concentration 10 uM, replicate 1
[8] = 24 h, 10 µM, compound concentration 10 uM, replicate 2
[9] = 48 h, 1 µM, compound concentration 1 uM, replicate 1
[10] = 48 h, 1 µM, compound concentration 1 uM, replicate 2
[11] = 48 h, 10 µM, compound concentration 10 uM, replicate 1
[12] = 48 h, 10 µM, compound concentration 10 uM, replicate 2

COc1cc(N2CCN(C)CC2)ccc1Nc1ncc2c(n1)N(C)c1ccccc1C(=O)N2C
Population Apoptotic (%) [1]: 33% | Population Fragmented Nuclei (%) [1]: 12% | Population Healthy Nuclei (%) [1]: 72% | Population Hoechst High Intensity Objects (%) [1]: 6% | Population Membrane Permeable-Phenotype (%) [1]: 6% | Population Mitochondria Different-Phenotype (%) [1]: 25% | Population Mitotic Cells (%) [1]: 66% | Population Normal (%) [1]: 93% | Population Pyknosed Nuclei (%) [1]: 14% | Population Tubulin-Different-Phenotype (%) [1]: 17% | Total Cell Count [1]: 199 | Population Apoptotic (%) [2]: 40% | Population Fragmented Nuclei (%) [2]: 5% | Population Healthy Nuclei (%) [2]: 82% | Population Hoechst High Intensity Objects (%) [2]: 4% | Population Membrane Permeable-Phenotype (%) [2]: 9% | Population Mitochondria Different-Phenotype (%) [2]: 21% | Population Mitotic Cells (%) [2]: 60% | Population Normal (%) [2]: 95% | Population Pyknosed Nuclei (%) [2]: 12% | Population Tubulin-Different-Phenotype (%) [2]: 15% | Total Cell Count [2]: 104 | Population Apoptotic (%) [3]: 60% | Population Fragmented Nuclei (%) [3]: 11% | Population Healthy Nuclei (%) [3]: 66% | Population Hoechst High Intensity Objects (%) [3]: 7% | Population Membrane Permeable-Phenotype (%) [3]: 22% | Population Mitochondria Different-Phenotype (%) [3]: 96% | Population Mitotic Cells (%) [3]: 39% | Population Normal (%) [3]: 92% | Population Pyknosed Nuclei (%) [3]: 21% | Population Tubulin-Different-Phenotype (%) [3]: 99% | Total Cell Count [3]: 177 | Population Apoptotic (%) [4]: 66% | Population Fragmented Nuclei (%) [4]: 15% | Population Healthy Nuclei (%) [4]: 61% | Population Hoechst High Intensity Objects (%) [4]: 5% | Population Membrane Permeable-Phenotype (%) [4]: 21% | Population Mitotic Cells (%) [4]: 33% | Population Normal (%) [4]: 94% | Population Pyknosed Nuclei (%) [4]: 23% | Population Tubulin-Different-Phenotype (%) [4]: 100% | Total Cell Count [4]: 42 | Population Apoptotic (%) [5]: 29% | Population Fragmented Nuclei (%) [5]: 11% | Population Hoechst High Intensity Objects (%) [5]: 5% | Population Membrane Permeable-Phenotype (%) [5]: 3% | Population Mitochondria Different-Phenotype (%) [5]: 8% | Population Mitotic Cells (%) [5]: 70% | Population Normal (%) [5]: 94% | Population Pyknosed Nuclei (%) [5]: 12% | Population Tubulin-Different-Phenotype (%) [5]: 8% | Total Cell Count [5]: 187 | Population Apoptotic (%) [6]: 50% | Population Fragmented Nuclei (%) [6]: 9% | Population Healthy Nuclei (%) [6]: 75% | Population Hoechst High Intensity Objects (%) [6]: 6% | Population Membrane Permeable-Phenotype (%) [6]: 6% | Population Mitochondria Different-Phenotype (%) [6]: 12% | Population Mitotic Cells (%) [6]: 50% | Population Normal (%) [6]: 93% | Population Pyknosed Nuclei (%) [6]: 14% | Population Tubulin-Different-Phenotype (%) [6]: 6% | Total Cell Count [6]: 101 | Population Apoptotic (%) [7]: 69% | Population Fragmented Nuclei (%) [7]: 18% | Population Healthy Nuclei (%) [7]: 50% | Population Hoechst High Intensity Objects (%) [7]: 7% | Population Membrane Permeable-Phenotype (%) [7]: 19% | Population Mitochondria Different-Phenotype (%) [7]: 94% | Population Mitotic Cells (%) [7]: 30% | Population Normal (%) [7]: 92% | Population Pyknosed Nuclei (%) [7]: 30% | Population Tubulin-Different-Phenotype (%) [7]: 97% | Total Cell Count [7]: 204 | Population Apoptotic (%) [8]: 76% | Population Fragmented Nuclei (%) [8]: 11% | Population Healthy Nuclei (%) [8]: 63% | Population Hoechst High Intensity Objects (%) [8]: 8% | Population Membrane Permeable-Phenotype (%) [8]: 30% | Population Mitochondria Different-Phenotype (%) [8]: 93% | Population Mitotic Cells (%) [8]: 23% | Population Normal (%) [8]: 91% | Population Pyknosed Nuclei (%) [8]: 25% | Population Tubulin-Different-Phenotype (%) [8]: 66% | Total Cell Count [8]: 44 | Population Apoptotic (%) [9]: 42% | Population Fragmented Nuclei (%) [9]: 7% | Population Healthy Nuclei (%) [9]: 77% | Population Membrane Permeable-Phenotype (%) [9]: 4% | Population Mitochondria Different-Phenotype (%) [9]: 5% | Population Mitotic Cells (%) [9]: 57% | Population Pyknosed Nuclei (%) [9]: 14% | Population Tubulin-Different-Phenotype (%) [9]: 8% | Total Cell Count [9]: 182 | Population Apoptotic (%) [10]: 60% | Population Fragmented Nuclei (%) [10]: 5% | Population Healthy Nuclei (%) [10]: 76% | Population Hoechst High Intensity Objects (%) [10]: 3% | Population Membrane Permeable-Phenotype (%) [10]: 9% | Population Mitochondria Different-Phenotype (%) [10]: 16% | Population Mitotic Cells (%) [10]: 40% | Population Normal (%) [10]: 96% | Population Pyknosed Nuclei (%) [10]: 18% | Population Tubulin-Different-Phenotype (%) [10]: 11% | Total Cell Count [10]: 88 | Population Apoptotic (%) [11]: 84% | Population Fragmented Nuclei (%) [11]: 21% | Population Healthy Nuclei (%) [11]: 42% | Population Hoechst High Intensity Objects (%) [11]: 7% | Population Membrane Permeable-Phenotype (%) [11]: 18% | Population Mitotic Cells (%) [11]: 15% | Population Normal (%) [11]: 92% | Population Pyknosed Nuclei (%) [11]: 35% | Population Tubulin-Different-Phenotype (%) [11]: 82% | Total Cell Count [11]: 297 | Population Apoptotic (%) [12]: 63% | Population Fragmented Nuclei (%) [12]: 11% | Population Healthy Nuclei (%) [12]: 46% | Population Hoechst High Intensity Objects (%) [12]: 19% | Population Membrane Permeable-Phenotype (%) [12]: 33% | Population Mitochondria Different-Phenotype (%) [12]: 90% | Population Mitotic Cells (%) [12]: 36% | Population Normal (%) [12]: 80% | Population Pyknosed Nuclei (%) [12]: 42% | Population Tubulin-Different-Phenotype (%) [12]: 61% | Total Cell Count [12]: 57
